Source: PubChem BioAssay (several laboratories)
This is a sample that favours compounds with a hit; in the whole collection about 2.3% have one here.
FN deposition inh: fibronectin deposition inhibition | AH1F fibroblasts, Alexa488-fibronectin deposition fluorescence, overnight | inhibition, % at 12.6 µM | 350,000 compounds, 0.086% hits;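 active = mean inhibition across replicates of 30% or more, regardless of how many single replicates reach that level; inconclusive = mean under 30% yet at least half of replicates reach 30%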;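 note: positive control wells lacked labelled fibronectin entirely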
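Assay system: AH1F fibroblast monolayer, labelled fibronectin deposition. Amount: 10000 cells per well. Also added: labelled fibronectin 24 nM. Compound: single-point pinned compound. Incubation: cell attachment 1 h, compound and FN exposure overnight. Detection: fluorescence after three HBSS washes, excitation 485 nm, emission 525 nm. Read-out: inhibition of fibronectin deposition signal.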
TWEAK Fn14 block: TWEAK-Fn14 signaling inhibition; TWEAK-stimulated Fn14 reporter cells, luciferase luminescence, 8 h; inhibition, % at 10 µM; 360,000 compounds, 2% hits; AID 1159606; in the data active = inhibition above about 50%
EWS-Fli inh: inhibitors of EWS/Fli oncoprotein transcriptional activity | A673 NR0B1-luciferase reporter, viability-normalised | 350,000 compounds, 0.67% hits | inhibition, % at 12.6 µM;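 active = mean inhibition of at least 50% after viability correction, with every replicate also passing that limit; inconclusive = mean reaches 50% but only one of two replicates passes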;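 note: firefly luciferase signal divided by Alamar Blue viability fluorescence both relative to DMSO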
XiGFP reactiv: activators of X-chromosome reactivation in mouse fibroblasts; XiGFP mouse fibroblasts, % GFP-positive cells imaging, 3 d; cells co-treated with 5-aza-dC sensitizer; scaled so ellipticine positive control = 100%; activation, % at 7.58 µM; 360,000 compounds, 0.055% hits;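 active = mean normalized replicate activation at least 10% and every replicate at or above 10%; inconclusive = only one of the two criteria met; inactive = mean below 10% and not all replicates reach 10%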;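 note: 0% = median of on-plate neutral control wells and 100% = ellipticine 6 µM median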
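System: 68-5-11 XiGFP fibroblast line | Buffer or medium: DMEM containing 5-aza-dC | Compound: Single point | Times: Compounds 3 days, fix/stain 15 min at room temperature | Benchmarks: Positive control ellipticine, 6 µM final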
LGR2 antag: blocks bursicon-induced cAMP signaling via Drosophila LGR2; HEK293 LGR2, CRE-luciferase, bursicon-stimulated, 4 h; inhibition, % at 9.99 µM; 380,000 compounds, 0.35% hits; AID 720647;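 active = drop in luminescence signal, shown as inhibition above about 50% in the replicate tests, limit read from the data, passing the limit was not always enough; inconclusive = probably only some replicates passing the limit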;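 note: agonist challenge used bursicon conditioned medium at about half maximal strength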
TROY NFkB inh: blocks TROY-dependent signaling in reporter cells; 360,000 compounds, 0.98% hits; AID 1347056; inhibition, % at 10 µM; Q293 LMP1-TROYcd NF-kB luciferase reporter, 4 h;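 active = compounds whose plate-normalised and pattern-corrected inhibition of the luciferase reporter signal at the single screening dose is 50% or more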
* = called active by the depositor; ! = a repeat was not active.

What do the screens show for `O=C(/C=C/Sc1ccccc1)c1ccc(Cl)cc1`?
TWEAK Fn14 block: 78*; TROY NFkB inh: 30

What do the screens show for `C=CCn1c(N)c(C(=O)OC(C)CC)c2nc3ccccc3nc21` (stereo unspecified)?
TWEAK Fn14 block: 25; TROY NFkB inh: 38

What do the screens show for `CC(=O)OC1COC(N2CCc3ccccc32)C(OC(C)=O)C1OC(C)=O` (stereo unspecified)?
FN deposition inh: -1; TWEAK Fn14 block: 61*; EWS-Fli inh: 8; XiGFP reactiv: 0; LGR2 antag: 3; TROY NFkB inh: 2

What do the screens show for `CC(C)N1C(=O)/C(=C/c2nc3ccccc3c(=O)n2-c2ccccc2)c2ccccc21`?
TWEAK Fn14 block: 44; TROY NFkB inh: 3

Results for CC(C)(Sc1ccc(CCN(CCCCC2CCCCC2)C(=O)NC2CCCCC2)cc1)C(=O)O ?
FN deposition inh: -9; TWEAK Fn14 block: -37; EWS-Fli inh: 5; XiGFP reactiv: 0; LGR2 antag: 5; TROY NFkB inh: 51*

What do the screens show for `Cc1noc(C)c1S(=O)(=O)N(C)C[C@H]1OCCCC[C@H](C)Oc2ccc(N(C)C)cc2C(=O)N([C@@H](C)CO)C[C@@H]1C`?
EWS-Fli inh: -8

How did COc1cccc(-c2ccc3c(c2)O[C@H](CN(C)Cc2cncnc2)[C@@H](C)CN([C@H](C)CO)S3(=O)=O)c1 do in these assays?
FN deposition inh: 2; EWS-Fli inh: 7; XiGFP reactiv: -1; LGR2 antag: 18

How did CO[C@H]1CN(C)C(=O)c2cc(NS(=O)(=O)CC(F)(F)F)ccc2OC[C@@H](C)N(CC2CCCCC2)C[C@H]1C do in these assays?
FN deposition inh: -6; EWS-Fli inh: -1; XiGFP reactiv: 0; LGR2 antag: 4

How did CCC(C(=O)Nc1ccc2c(c1)OCCO2)n1c(=O)[nH]c2ccccc2c1=O (stereo unspecified) do in these assays?
FN deposition inh: 5; TWEAK Fn14 block: 76*; XiGFP reactiv: 0; LGR2 antag: 7; TROY NFkB inh: 60*

Results for COc1ccc(CC(=O)Nc2cccc(S(=O)(=O)N3CCCCCC3)c2)cc1OC ?
FN deposition inh: -4; TWEAK Fn14 block: 53*; XiGFP reactiv: 0; LGR2 antag: 7; TROY NFkB inh: 35

What do the screens show for `COC(=O)C1Cc2c([nH]c3ccccc23)C2CCC(=O)N12` (stereo unspecified)?
FN deposition inh: -4; TWEAK Fn14 block: 0; EWS-Fli inh: 9; XiGFP reactiv: 0; LGR2 antag: -5; TROY NFkB inh: -7

Results for O=C(c1cccnc1)N1CC(=O)N2[C@H](C1)[C@@H](c1ccc(/C=C/c3ccccc3)cc1)[C@@H]2CO ?
EWS-Fli inh: -1; XiGFP reactiv: 0; LGR2 antag: 9

Results for COCCNc1ncnc2c1cnn2-c1ccc(Cl)cc1 ?
FN deposition inh: -7; TWEAK Fn14 block: 54*; TROY NFkB inh: -53

What do the screens show for `COCC(C)n1c(-c2ccc3c(c2)NC(=O)CO3)csc1=Nc1ccc(OC(F)F)cc1` (stereo unspecified)?
FN deposition inh: 9; TWEAK Fn14 block: 63*!; EWS-Fli inh: 26; XiGFP reactiv: 0; LGR2 antag: 6; TROY NFkB inh: 52*!

How did Cc1ccc(/C(N)=N/OC(=O)c2ccc(C)cc2Cl)cc1 do in these assays?
FN deposition inh: -16; TWEAK Fn14 block: 85*; EWS-Fli inh: 28; XiGFP reactiv: 0; LGR2 antag: 59*; TROY NFkB inh: 75*

What do the screens show for `CCCCN=C1NN=C(c2ccc(C)c(C)c2)CS1`?
FN deposition inh: -10; TWEAK Fn14 block: -8; EWS-Fli inh: -94; XiGFP reactiv: 0; LGR2 antag: -85; TROY NFkB inh: -18

How did CCC(C)Sc1cc(-c2nc3ccc(C)cn3c2NCc2ccccc2)ccc1OC (stereo unspecified) do in these assays?
FN deposition inh: -8; TWEAK Fn14 block: 78*!; EWS-Fli inh: 8; XiGFP reactiv: 0; LGR2 antag: -1; TROY NFkB inh: 24

Results for O=C(Nc1ccccc1N1CCN(C(=O)c2ccccc2)CC1)c1ccc([N+](=O)[O-])o1 ?
FN deposition inh: -9; TWEAK Fn14 block: -27; EWS-Fli inh: 4; XiGFP reactiv: 0; LGR2 antag: -2; TROY NFkB inh: -11

What do the screens show for `Fc1cccc(Cl)c1/C=C/c1cnc2ccccc2n1`?
FN deposition inh: 4; TWEAK Fn14 block: 41; EWS-Fli inh: 82*; XiGFP reactiv: 0; LGR2 antag: 91*; TROY NFkB inh: 22

What do the screens show for `N#CCCN(C(=O)Nc1ccccc1)c1ccccc1`?
TWEAK Fn14 block: -3; TROY NFkB inh: -1

Results for C[C@@H]1CN([C@H](C)CO)C(=O)Cc2cc(NS(=O)(=O)c3ccc(Cl)cc3)ccc2O[C@H]1CN(C)Cc1ccc2c(c1)OCO2 ?
EWS-Fli inh: -4; XiGFP reactiv: -1; LGR2 antag: 16

Results for Cc1ccsc1C(=O)OCC(=O)N(C)C1CCCCC1 ?
FN deposition inh: 9; TWEAK Fn14 block: 63*; EWS-Fli inh: -44; XiGFP reactiv: 0; LGR2 antag: 10; TROY NFkB inh: 32

What do the screens show for `CC1CCN(C2=NC(=O)/C(=C/c3cccc(O)c3)S2)CC1`?
FN deposition inh: -7; TWEAK Fn14 block: -7; EWS-Fli inh: -13; XiGFP reactiv: 0; LGR2 antag: -30; TROY NFkB inh: 25

What do the screens show for `COc1cc(C(=O)Nc2cc(-c3cn4cccnc4n3)ccc2C)cc(OC)c1OC`?
FN deposition inh: 1; TWEAK Fn14 block: 92*; EWS-Fli inh: -8; XiGFP reactiv: 0; LGR2 antag: 8; TROY NFkB inh: 0

What do the screens show for `O=C(Nc1ccc(Oc2c(F)c(F)c(F)c(F)c2F)cc1)OC1CCN2Cc3ccccc3N=C12` (stereo unspecified)?
FN deposition inh: -9; TWEAK Fn14 block: 37; TROY NFkB inh: 61*

Results for CC(C)(C)C(=O)Nc1nnc(CSCc2ccccc2F)s1 ?
FN deposition inh: 4; TWEAK Fn14 block: 73*; TROY NFkB inh: 30

How did CCc1ccc(NC(=O)c2noc3c2CCCCC3)cc1 do in these assays?
FN deposition inh: 12; TWEAK Fn14 block: -29; TROY NFkB inh: -44

Results for O=C(O)c1ccc(S(=O)(=O)/N=C2\C=C(Nc3ccccc3F)C(=O)c3ccccc32)cc1 ?
FN deposition inh: 13; TWEAK Fn14 block: 96*; EWS-Fli inh: inconclusive; XiGFP reactiv: 0; LGR2 antag: 101*; TROY NFkB inh: 49

Results for COc1ccc(-c2nnc3sc(CN4C(=O)c5ccccc5C4=O)nn23)cc1 ?
TWEAK Fn14 block: 93*; TROY NFkB inh: 14

What do the screens show for `Cc1ccc2nc(-c3ccc4c(c3)NC(=O)CO4)cn2c1`?
FN deposition inh: -2; TWEAK Fn14 block: -11; EWS-Fli inh: -117; XiGFP reactiv: 0; LGR2 antag: -20; TROY NFkB inh: 6
